ChEMBL document CHEMBL1149771, “Antimicrobial studies of 2,4-dichloro-5-fluorophenyl containing oxadiazoles” (2008)
Converted amounts (≈) assume the structure as drawn.

Columns and labels:
Format in all cases: functional
[1] = tested on: Candida albicans; assay: Antifungal activity against Candida albicans at 35 degC after 48 hrs
Procedure, shortened: (§1)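 Fungicidal endpoint (MFC). 0.1 ml from each broth-dilution tube was spread on agar plates and c.f.u. counted after 48 h at 35 °C. MFC was the lowest concentration killing 99.9% of the inoculum.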

[2] = tested on: Pseudomonas aeruginosa; assay: Antibacterial activity against Pseudomonas aeruginosa ATCC 27853 at 35 degC after 18 to 24 hrs
Procedure, shortened: (§2)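 Bactericidal endpoint (MBC) taken from the broth-dilution MIC tubes. 0.1 ml from each tube was spread on agar plates and c.f.u. counted after 18–24 h. MBC was the lowest concentration completely killing the bacteria.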

[3] = tested on: Staphylococcus aureus; assay: Antibacterial activity against Staphylococcus aureus ATCC 25923 at 35 degC after 18 to 24 hrs; procedure, shortened: as §2
[4] = tested on: Candida albicans; assay: Antifungal activity against Candida albicans at 35 degC after 48 hrs by broth dilution method
Procedure, shortened: (§3)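 Fungal MIC by broth dilution. Two-fold serial dilutions of compound in nutrient broth were inoculated with about 1.6 × 10⁴–6 × 10⁴ c.f.u./ml. Incubation was 48 h at 35 °C. MIC was the lowest concentration arresting fungal growth.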

[5] = tested on: Trichophyton mentagrophytes; assay: Antifungal activity against Trichophyton mentagrophytes at 35 degC after 48 hrs; procedure, shortened: as §1
[6] = tested on: Escherichia coli; assay: Antibacterial activity against Escherichia coli ATCC 25922 at 35 degC after 18 to 24 hrs; procedure, shortened: as §2
[7] = tested on: Escherichia coli; assay: Antibacterial activity against Escherichia coli ATCC 25922 at 37 degC after 24 hrs by broth dilution method; details: ATCC 25922, 24 h
Procedure, shortened: (§4)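 Broth dilution MIC. Nutrient broth held two-fold serial dilutions of compound and was inoculated with about 5 × 10⁵ c.f.u. of actively dividing bacteria. Cultures ran 24 h at 37 °C, with growth checked visually and spectrophotometrically. MIC was the lowest concentration arresting growth. Ciprofloxacin was the standard.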

[8] = tested on: Pseudomonas aeruginosa; assay: Antibacterial activity against Pseudomonas aeruginosa ATCC 27853 at 37 degC after 24 hrs by disc diffusion method
Procedure, shortened: (§5)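 Disc diffusion on nutrient agar. Plates were spread with 1–2 × […] c.f.u./ml inoculum (0.5 McFarland). Sterile 6.25 mm filter-paper discs were soaked in a known concentration of compound and placed on the agar. Plates were inverted and incubated 24 h at 37 °C. Inhibition zones (mm) were read against solvent and growth controls, with ciprofloxacin as reference.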

[9] = tested on: Trichophyton mentagrophytes; assay: Antifungal activity against Trichophyton mentagrophytes at 35 degC after 48 hrs by broth dilution method; procedure, shortened: as §3
[10] = tested on: Aspergillus fumigatus; assay: Antifungal activity against Aspergillus fumigatus at 37 degC after 3 to 4 days by agar […] method
Procedure, shortened: (§6)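 Agar well diffusion for fungi, compounds in DMSO. Sabouraud agar was adjusted to pH 5.7 and lawned with a saline spore suspension (a loopful in 3 ml). Plates were dried 1 h at 37 °C, then wells were punched. Incubation was 3–4 days at 37 °C, with controls in triplicate. Inhibition zones were measured against controls, with griseofulvin as standard.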

[11] = tested on: Klebsiella pneumoniae; assay: Antibacterial activity against Klebsiella pneumoniae ATCC 25922 at 37 degC after 24 hrs by disc diffusion method; procedure, shortened: as §5
[12] = tested on: Talaromyces marneffei; assay: Antifungal activity against Penicillium marneffei at 35 degC after 48 hrs by broth dilution method; procedure, shortened: as §3
[13] = tested on: Aspergillus fumigatus; assay: Antifungal activity against Aspergillus fumigatus at 35 degC after 48 hrs; procedure, shortened: as §1
[14] = tested on: Candida albicans; assay: Antifungal activity against Candida albicans at 37 degC after 3 to 4 days by agar dilution method; details: for Activity: in the assay text read “agar diffusion method” for “agar dilution method”; procedure, shortened: as §6
[15] = tested on: Escherichia coli; assay: Antibacterial activity against Escherichia coli ATCC 25922 at 37 degC after 24 hrs by disc diffusion method; procedure, shortened: as §5
[16] = tested on: Klebsiella pneumoniae; assay: Antibacterial activity against Klebsiella pneumoniae ATCC 25922 at 35 degC after 18 to 24 hrs; details: recultured, in the assay text read “Klebsiella pneumoniae (recultured)” for “Klebsiella pneumoniae ATCC 25922”; procedure, shortened: as §2
[17] = tested on: Trichophyton mentagrophytes; assay: Antifungal activity against Trichophyton mentagrophytes at 37 degC after 3 to 4 days by agar dilution method; details: in the assay text read “agar diffusion method” for “agar dilution method”; procedure, shortened: as §6
[18] = tested on: Staphylococcus aureus; assay: Antibacterial activity against Staphylococcus aureus ATCC 25923 at 37 degC after 24 hrs by disc diffusion method; procedure, shortened: as §5
[19] = tested on: Aspergillus fumigatus; assay: Antifungal activity against Aspergillus fumigatus at 35 degC after 48 hrs by broth dilution method; procedure, shortened: as §3
[20] = tested on: Klebsiella pneumoniae; assay: Antibacterial activity against Klebsiella pneumoniae ATCC 25922 at 37 degC after 24 hrs by broth dilution method; details: recultured, in the assay text read “Klebsiella pneumoniae (recultured)” for “Klebsiella pneumoniae ATCC 25922”; procedure, shortened: as §4
[21] = tested on: Pseudomonas aeruginosa; assay: Antibacterial activity against Pseudomonas aeruginosa ATCC 27853 at 37 degC after 24 hrs by broth dilution method; details: ATCC 27853, 24 h; procedure, shortened: as §4
[22] = tested on: Talaromyces marneffei; assay: Antifungal activity against Penicillium marneffei at 35 degC after 48 hrs; procedure, shortened: as §1
[23] = tested on: Talaromyces marneffei; assay: Antifungal activity against Penicillium marneffei at 37 degC after 3 to 4 days by agar […] method; procedure, shortened: as §6
[24] = tested on: Staphylococcus aureus; assay: Antibacterial activity against Staphylococcus aureus ATCC 25923 at 37 degC after 24 hrs by broth dilution method; details: ATCC 25923, 24 h; procedure, shortened: as §4

MIC [4] [µg/mL]	MIC [7] [µg/mL]	MIC [9] [µg/mL]	MIC [12] [µg/mL]	MIC [19] [µg/mL]	MIC [20] [µg/mL]	MIC [21] [µg/mL]	MIC [24] [µg/mL]	Structure (SMILES)	MFC [1] [µg/mL]	MBC [2] [µg/mL]	MBC [3] [µg/mL]	MFC [5] [µg/mL]	MBC [6] [µg/mL]	inhibition zone (IZ) [8] [mm]	inhibition zone (IZ) [10] [mm]	MFC [13] [µg/mL]	inhibition zone (IZ) [15] [mm]	MBC [16] [µg/mL]	MFC [22] [µg/mL]	inhibition zone (IZ) [17] [mm]	also measured
> 100	12.5 (≈ 24.3 µM)	> 100	12.5 (≈ 24.3 µM)	12.5 (≈ 24.3 µM)	> 100	6.25 (≈ 12.1 µM)	> 100	Cc1cc(OCc2nnc(-c3cc(-c4cc(F)c(Cl)cc4Cl)nc4ccccc34)o2)ccc1Cl	> 100	25 (≈ 48.6 µM)	> 100	> 100	25 (≈ 48.6 µM)	26	15	25 (≈ 48.6 µM)	17	> 100	50 (≈ 97.1 µM)	–	Activity [11]: >100 µg/mL; Activity [14]: >100 µg/mL; Activity [17]: >100 µg/mL; Activity [18]: >100 µg/mL; inhibition zone (IZ) [23]: 12 mm
> 100	> 100	6.25 (≈ 12.1 µM)	> 100	12.5 (≈ 24.3 µM)	> 100	12.5 (≈ 24.3 µM)	6.25 (≈ 12.1 µM)	Cc1cc(Cl)ccc1OCc1nnc(-c2cc(-c3cc(F)c(Cl)cc3Cl)nc3ccccc23)o1	> 100	50 (≈ 97.1 µM)	25 (≈ 48.6 µM)	12.5 (≈ 24.3 µM)	> 100	12	12	50 (≈ 97.1 µM)	–	> 100	> 100	19	Activity [11]: >100 µg/mL; Activity [14]: >100 µg/mL; Activity [15]: >100 µg/mL; inhibition zone (IZ) [18]: 17 mm; Activity [23]: >100 µg/mL
6.25 (≈ 11.7 µM)	6.25 (≈ 11.7 µM)	6.25 (≈ 11.7 µM)	6.25 (≈ 11.7 µM)	6.25 (≈ 11.7 µM)	12.5 (≈ 23.4 µM)	6.25 (≈ 11.7 µM)	6.25 (≈ 11.7 µM)	Fc1cc(-c2cc(-c3nnc(COc4ccc(Cl)cc4Cl)o3)c3ccccc3n2)c(Cl)cc1Cl	6.25 (≈ 11.7 µM)	12.5 (≈ 23.4 µM)	6.25 (≈ 11.7 µM)	25 (≈ 46.7 µM)	12.5 (≈ 23.4 µM)	30	27	12.5 (≈ 23.4 µM)	26	12.5 (≈ 23.4 µM)	6.25 (≈ 11.7 µM)	21	inhibition zone (IZ) [11]: 17 mm; inhibition zone (IZ) [14]: 29 mm; inhibition zone (IZ) [18]: 20 mm; inhibition zone (IZ) [23]: 19 mm
6.25 (≈ 13 µM)	12.5 (≈ 26 µM)	6.25 (≈ 13 µM)	> 100	> 100	> 100	> 100	12.5 (≈ 26 µM)	Cc1ccccc1OCc1nnc(-c2cc(-c3cc(F)c(Cl)cc3Cl)nc3ccccc23)o1	25 (≈ 52 µM)	> 100	25 (≈ 52 µM)	12.5 (≈ 26 µM)	25 (≈ 52 µM)	–	–	> 100	12	> 100	> 100	18	Activity [8]: >100 µg/mL; Activity [10]: >100 µg/mL; Activity [11]: >100 µg/mL; inhibition zone (IZ) [14]: 25 mm; inhibition zone (IZ) [18]: 12 mm; Activity [23]: >100 µg/mL
6.25 (≈ 17.7 µM)	6.25 (≈ 17.7 µM)	6.25 (≈ 17.7 µM)	6.25 (≈ 17.7 µM)	6.25 (≈ 17.7 µM)	12.5 (≈ 35.4 µM)	6.25 (≈ 17.7 µM)	6.25 (≈ 17.7 µM)	Cc1ccc(OCc2nnc(-c3cc(F)c(Cl)cc3Cl)o2)cc1	6.25 (≈ 17.7 µM)	12.5 (≈ 35.4 µM)	12.5 (≈ 35.4 µM)	6.25 (≈ 17.7 µM)	6.25 (≈ 17.7 µM)	32	26	12.5 (≈ 35.4 µM)	25	25 (≈ 70.8 µM)	12.5 (≈ 35.4 µM)	24	inhibition zone (IZ) [11]: 18 mm; inhibition zone (IZ) [14]: 27 mm; inhibition zone (IZ) [18]: 22 mm; inhibition zone (IZ) [23]: 18 mm
